ChEMBL document CHEMBL1914294, “Synthesis, molecular modeling and preliminary biological evaluation of a set of 3-acetyl-2,5-disubstituted-2,3-dihydro-1,3,4-oxadiazole as potential antibacterial, anti-Trypanosoma cruzi and antifungal agents” (Bioorg Med Chem, 2011)
In brackets after ≈: the same amount, converted by molar mass. Each block holds one compound with its values, some of them ahead of it.

Key:
Trypanosoma cruzi = experiment: Antitrypanosomal activity against epimastigote form of Trypanosoma cruzi Y after 5 days by spectrophotometer analysis; assay type: functional, organism-based; conditions: 120 h
In short: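 Stationary-phase epimastigotes from a 10-day, 28 °C culture were set at 2.0 × 10^6 parasites/mL in LIT medium. Compounds in DMSO were diluted into LIT at 1.25–40.0 µM and incubated 5 days at 28 °C. A580 on days 0 and 5 gave % growth inhibition against untreated cultures. IC50 came from dose–response curves (≥4 concentrations). Triplicate; benznidazole reference.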

Staphylococcus aureus [1] = experiment: Antibacterial activity against vancomycin-intermediate Staphylococcus aureus VISA3 after 18 hrs; assay type: functional; conditions: VISA3, 18 h
In short: (§1)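 Twofold serial dilutions in Tryptic Soy Broth, 0.1 to 80 µg/mL; stocks in DMSO/TSB 1:10 v/v. Inoculum adjusted to 0.5 McFarland, then diluted in sterile saline and TSB. Incubated 35 °C for 18 h. MIC taken as the lowest concentration with no visible growth. Triplicate.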

Staphylococcus aureus [2] = experiment: Antibacterial activity against Staphylococcus aureus ATCC 25923 after 18 hrs; assay type: functional; conditions: ATCC 25923, 18 h; in short: as §1
Staphylococcus aureus [3] = experiment: Antibacterial activity against multidrug-resistant Staphylococcus aureus 3SP/R33 after 18 hrs; assay type: functional; conditions: 3SP/R33, 18 h
In short: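 Twofold serial dilutions in Tryptic Soy Broth, 0.1 to 80 µg/mL. Stocks prepared in DMSO/TSB 1:10 v/v. Inoculum was adjusted to 0.5 McFarland, then diluted in sterile saline and TSB. Plates were incubated at 35 °C for 18 h. MIC taken as the lowest concentration with no visible growth. Readings at 24 and 48 h served as sterility control. Run in triplicate.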

Candida albicans = experiment: Antifungal activity against Candida albicans ATCC 537Y after 48 hrs by serial dilution method; assay type: functional
In short: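 Broth microdilution following CLSI M27-A2, adapted for higher sensitivity. Stocks made in RPMI 1640 with 20% DMSO. Serial dilutions inoculated with C. albicans in RPMI 1640 at 10^3–10^5 CFU/mL final, incubated 35 °C for 48 h. MIC is the lowest concentration giving prominent growth reduction. Wells above 5% v/v DMSO were discarded. Triplicate; fluconazole reference.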

SMILES: CC(=O)N1N=C(c2ccccc2)OC1c1ccc([N+](=O)[O-])s1 (stereo not given)
IC50 (Trypanosoma cruzi): 10.2 µM
MIC (Staphylococcus aureus [1]): 0.63 µg/mL (≈ 1.99 µM)
MIC (Staphylococcus aureus [2]): 2.46 µg/mL (≈ 7.75 µM)
MIC (Staphylococcus aureus [3]): 1.25 µg/mL (≈ 3.94 µM)

SMILES: CC(=O)N1N=C(c2ccc(Cl)cc2)OC1c1ccc([N+](=O)[O-])s1 (stereo not given)
IC50 (Trypanosoma cruzi): 10.8 µM
MIC (Staphylococcus aureus [1]): 2.5 µg/mL (≈ 7.11 µM)
MIC (Staphylococcus aureus [2]): 1.97 µg/mL (≈ 5.6 µM)
MIC (Staphylococcus aureus [3]): 1.25 µg/mL (≈ 3.55 µM)
MIC (Candida albicans): 4.25 µg/mL (≈ 12.1 µM)

SMILES: CC(=O)N1N=C(c2ccc(Br)cc2)OC1c1ccc([N+](=O)[O-])s1 (stereo not given)
IC50 (Trypanosoma cruzi): 10.2 µM
MIC (Staphylococcus aureus [1]): 2.5 µg/mL (≈ 6.31 µM)
MIC (Staphylococcus aureus [2]): 2.66 µg/mL (≈ 6.71 µM)
MIC (Staphylococcus aureus [3]): 1.25 µg/mL (≈ 3.15 µM)

SMILES: CC(=O)N1N=C(c2ccc(I)cc2)OC1c1ccc([N+](=O)[O-])s1 (stereo not given)
IC50 (Trypanosoma cruzi): 12.1 µM
MIC (Staphylococcus aureus [1]): 2.5 µg/mL (≈ 5.64 µM)
MIC (Staphylococcus aureus [2]): 2.87 µg/mL (≈ 6.48 µM)
MIC (Staphylococcus aureus [3]): 1.25 µg/mL (≈ 2.82 µM)

SMILES: CC(=O)N1N=C(c2ccc(C(F)(F)F)cc2)OC1c1ccc([N+](=O)[O-])s1 (stereo not given)
IC50 (Trypanosoma cruzi): 14.2 µM
MIC (Staphylococcus aureus [1]): 2.5 µg/mL (≈ 6.49 µM)
MIC (Staphylococcus aureus [2]): 2.62 µg/mL (≈ 6.8 µM)
MIC (Staphylococcus aureus [3]): 1.25 µg/mL (≈ 3.24 µM)
MIC (Candida albicans): 7.2 µg/mL (≈ 18.7 µM)

SMILES: CC(=O)N1N=C(c2ccc(C)cc2)OC1c1ccc([N+](=O)[O-])s1 (stereo not given)
IC50 (Trypanosoma cruzi): 11.5 µM
MIC (Staphylococcus aureus [1]): 2.5 µg/mL (≈ 7.54 µM)
MIC (Staphylococcus aureus [2]): 2.62 µg/mL (≈ 7.91 µM)
MIC (Staphylococcus aureus [3]): 1.25 µg/mL (≈ 3.77 µM)
MIC (Candida albicans): 2.95 µg/mL (≈ 8.9 µM)

SMILES: CCc1ccc(C2=NN(C(C)=O)C(c3ccc([N+](=O)[O-])s3)O2)cc1 (stereo not given)
IC50 (Trypanosoma cruzi): 10.7 µM
MIC (Staphylococcus aureus [1]): 2.5 µg/mL (≈ 7.24 µM)
MIC (Staphylococcus aureus [2]): 2.69 µg/mL (≈ 7.79 µM)
MIC (Staphylococcus aureus [3]): 1.25 µg/mL (≈ 3.62 µM)

SMILES: CCCc1ccc(C2=NN(C(C)=O)C(c3ccc([N+](=O)[O-])s3)O2)cc1 (stereo not given)
IC50 (Trypanosoma cruzi): 9.9 µM
MIC (Staphylococcus aureus [1]): 1.25 µg/mL (≈ 3.48 µM)
MIC (Staphylococcus aureus [2]): 3.28 µg/mL (≈ 9.13 µM)
MIC (Staphylococcus aureus [3]): 1.25 µg/mL (≈ 3.48 µM)

SMILES: COc1ccc(C2=NN(C(C)=O)C(c3ccc([N+](=O)[O-])s3)O2)cc1 (stereo not given)
IC50 (Trypanosoma cruzi): 10.7 µM
MIC (Staphylococcus aureus [1]): 0.63 µg/mL (≈ 1.81 µM)
MIC (Staphylococcus aureus [2]): 2.23 µg/mL (≈ 6.42 µM)
MIC (Staphylococcus aureus [3]): 1.25 µg/mL (≈ 3.6 µM)

SMILES: CCOc1ccc(C2=NN(C(C)=O)C(c3ccc([N+](=O)[O-])s3)O2)cc1 (stereo not given)
IC50 (Trypanosoma cruzi): 26.6 µM
MIC (Staphylococcus aureus [1]): 2.5 µg/mL (≈ 6.92 µM)
MIC (Staphylococcus aureus [2]): 2.36 µg/mL (≈ 6.53 µM)
MIC (Staphylococcus aureus [3]): 1.25 µg/mL (≈ 3.46 µM)
MIC (Candida albicans): 5.83 µg/mL (≈ 16.1 µM)

SMILES: CCCOc1ccc(C2=NN(C(C)=O)C(c3ccc([N+](=O)[O-])s3)O2)cc1 (stereo not given)
IC50 (Trypanosoma cruzi): 12.2 µM
MIC (Staphylococcus aureus [1]): 2.5 µg/mL (≈ 6.66 µM)
MIC (Staphylococcus aureus [2]): 3.28 µg/mL (≈ 8.74 µM)
MIC (Staphylococcus aureus [3]): 2.5 µg/mL (≈ 6.66 µM)

SMILES: CCCCOc1ccc(C2=NN(C(C)=O)C(c3ccc([N+](=O)[O-])s3)O2)cc1 (stereo not given)
IC50 (Trypanosoma cruzi): 11.5 µM
MIC (Staphylococcus aureus [1]): 5 µg/mL (≈ 12.8 µM)
MIC (Staphylococcus aureus [2]): 1.25 µg/mL (≈ 3.21 µM)
MIC (Staphylococcus aureus [3]): 1.25 µg/mL (≈ 3.21 µM)
MIC (Candida albicans): 6.78 µg/mL (≈ 17.4 µM)

SMILES: CC(=O)N1N=C(c2ccc([N+](=O)[O-])cc2)OC1c1ccc([N+](=O)[O-])s1 (stereo not given)
IC50 (Trypanosoma cruzi): 9.85 µM
MIC (Staphylococcus aureus [1]): 1.25 µg/mL (≈ 3.45 µM)
MIC (Staphylococcus aureus [2]): 2.39 µg/mL (≈ 6.6 µM)
MIC (Staphylococcus aureus [3]): 2.5 µg/mL (≈ 6.9 µM)

SMILES: CC(=O)N1N=C(c2ccc(C#N)cc2)OC1c1ccc([N+](=O)[O-])s1 (stereo not given)
IC50 (Trypanosoma cruzi): 8.19 µM
MIC (Staphylococcus aureus [1]): 0.63 µg/mL (≈ 1.84 µM)
MIC (Staphylococcus aureus [2]): 2.66 µg/mL (≈ 7.77 µM)
MIC (Staphylococcus aureus [3]): 1.25 µg/mL (≈ 3.65 µM)

SMILES: COC(=O)c1ccc(C2=NN(C(C)=O)C(c3ccc([N+](=O)[O-])s3)O2)cc1 (stereo not given)
IC50 (Trypanosoma cruzi): 7.91 µM
MIC (Staphylococcus aureus [1]): 0.63 µg/mL (≈ 1.68 µM)
MIC (Staphylococcus aureus [2]): 2.95 µg/mL (≈ 7.86 µM)
MIC (Staphylococcus aureus [3]): 1.25 µg/mL (≈ 3.33 µM)

MIC (Staphylococcus aureus [2]): 0.1 µg/mL (≈ 0.286 µM)
SMILES: CC1(C)S[C@@H]2[C@H](NC(=O)[C@H](N)c3ccccc3)C(=O)N2[C@H]1C(=O)O [AMPICILLIN]

IC50 (Trypanosoma cruzi): 20.8 µM
SMILES: O=C(Cn1ccnc1[N+](=O)[O-])NCc1ccccc1 [BENZNIDAZOLE]

IC50 (Trypanosoma cruzi): 120 µM
MIC (Staphylococcus aureus [1]): 5 µg/mL (≈ 18.2 µM)
MIC (Staphylococcus aureus [2]): 5.9 µg/mL (≈ 21.4 µM)
SMILES: O=C(N/N=C/c1ccc([N+](=O)[O-])o1)c1ccc(O)cc1 [NIFUROXAZIDE]
